Legend:
[1] = target: T1, PKA CαM120A (Mus musculus, UniProt P05132, M121A); assay: Atxn1 2Q/2Q; format: cell-based
[2] = target: T1, PKA CαM120A; format: biochemical
[3] = target: CαM120A (Mus musculus, UniProt P05132, M121A); assay: 1-NM-PP1 delivered in vivo; details: cage drinking water or intra-cerebro-ventricular injections, data not shown
[4] = mice, delivered in drinking water or by IP injection; cited from earlier work
[5] = system: Atxn1[66Q] and Atxn1[2Q]; assay: GSK690693 treatment in Atxn1 66Q/2Q cerebellar slice cultures; format: cell-based, mouse; details: 10 μM
[6] = system: endogenous human ATXN1; assay: SCA1 patient iPSC-derived neuronal cells, western blot of ATXN1; format: cell-based; details: 10 μM, two-day treatment
How it was run: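 NPCs differentiated 7 days in DMEM/F12 with 100 ng/ml FGF8, 200 ng/mL SHH and 1:100 N2; β-III tubulin-stained. Treated 2 days with 10 μM test compound, lysed in Tris-Triton buffer. Western blot: MoAb-17 (1 ng/μl) for pS776, 11750 for total ATXN1, GAPDH-normalised.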

[7] = system: mice; details: mouse
[8] = target: PKA; details: cited from earlier work
[9] = system: MSK; details: read-out: IC50 as MSK inhibitor; cited from earlier work
[10] = system: RFP-ATXN1[82Q] in DAOY cells; assay: Live cell imaging of DAOY cells stably expressing RFP-ATXN1[82Q]; format: cell-based, human
How it was run: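 DAOY cells stably carrying RFP-ATXN1[82Q]-IRES-YFP, grown on 35 mm plates and moved to imaging chambers heated to 37 °C. At time zero, 10 nM test compound or DMSO vehicle was added. Brightfield and RFP images were taken every 2 minutes on an inverted fluorescence microscope.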

[11] = system: PKA pathway; details: postnatal day 7 ATXN1[82Q] mouse cerebellar slices; cited from earlier work
[12] = 20 μM 1-NM-PP1, three-day incubation, vs no treatment or DMSO
[13] = one day of exposure, P10 slices

Question: Which “level of Atxn1[2Q] protein” value [1, 12] does the source give for CC(C)(C)n1nc(Cc2cccc3ccccc23)c2c(N)ncnc21 [1-NM-PP1] here?
Answer: failed to affect

Question: And the “phosphorylation of pan-PKA substrates” value [1, 12]?
Answer: failed to affect

Question: What about the “inhibition of S776 phosphorylation” value ([2]; 10 μM 1-NM-PP1, the highest dose tested) of the same compound?
Answer: Subtle inhibition

Question: And the “inhibition of CαM120A in vivo” value [3]?
Answer: failed

Question: And the “blood brain barrier crossing” value [4]?
Answer: cross the blood brain barrier

Question: With CCn1c(-c2nonc2N)nc2c(C#CC(C)(C)O)ncc(OC[C@H]3CCCNC3)c21 [GSK690693, 4-[2-(4-Amino-1,2,5-oxadiazol-3-yl)-1-ethyl-7-[(3S)-3-piperidinylmethoxy)-1H-imidazo[4,5-c]pyridin-4-yl]-2-methyl-3-butyn-2-ol] as the compound, how does the “S776 phosphorylation status (MoAB-17 blot)” value ([5]; by 5 days of treatment) read?
Answer: decrease in pS776

Question: And the “phosphorylation of other cerebellar proteins with PKA consensus site RRX(S/T) (pan-PKA substrates antibody)” value ([5]; by one day of treatment)?
Answer: Inhibition

Question: And the “reduction of Atxn1[2Q] level” value ([5]; five days)?
Answer: 68%

Question: And the “reduction of Atxn1[66Q] level” value ([5]; five days)?
Answer: 70%

Question: What about the “reduction of Atxn1[2Q] level” value [5, 13] of the same compound?
Answer: 22%

Question: And the “reduction of Atxn1[66Q] level” value [5, 13]?
Answer: 29%

Question: And the “reduction of Atxn1[2Q] level” value ([5]; three days)?
Answer: 54%

Question: And the “reduction of Atxn1[66Q] level” value ([5]; three days)?
Answer: 56%

Question: What about the “reduction of endogenous ATXN1 levels” value [6] of the same compound?
Answer: 44%

Question: And the “amount of Atxn1[2Q] protein” value ([1]; 10 μM GSK690693, two days)?
Answer: significantly decreased

Question: What about the pan-PKA substrate phosphorylation ([1]; 10 μM GSK690693, two days) of the same compound?
Answer: dramatically decreased

Question: What about the “concentration that blocks ATXN1[30Q]-S776 phosphorylation” value ([2]; Cα M120A cerebellar extracts as kinase source) of the same compound?
Answer: ≤ 10 nM

Question: And the toxicity in vivo [7]?
Answer: very toxic with treated mice having seizures

Question: And the “IC50s for AGC kinase family members including PKA (in words)” value [8]?
Answer: nanomolar

Question: Which results are given for CCn1c(-c2nonc2N)nc2cncc(CNC3CCNCC3)c21 [SB-747651A]?
Answer: IC50 [9]: 11 nM; inhibitory activity towards PKA relative to MSK (less) [8]: approximately 10 fold

Question: Which “RFP-ATXN1[82Q] signal” value ([10]; 10 nM staurosporine, as early as two minutes post-treatment, continued to decrease out to six minutes, 37 °C) does the source give for CN[C@@H]1C[C@H]2O[C@@](C)([C@@H]1OC)n1c3ccccc3c3c4c(c5c6ccccc6n2c5c31)C(=O)NC4 [Staurosporine] here?
Answer: substantially diminished

Question: And the “fluorescently tagged ATXN1[82Q] detectability” value ([10]; after four minutes of exposure to staurosporine)?
Answer: no longer detectable

Question: For C=C[C@@]1(C)CC(=O)[C@]2(O)[C@@]3(C)[C@@H](O)CCC(C)(C)[C@@H]3[C@H](O)[C@H](OC(C)=O)[C@@]2(C)O1 [forskolin], which “dendritic morphology of cerebellar slices” value [11] is on record?
Answer: enhanced dendritic morphological abnormalities
